Source: ChEMBL document CHEMBL4325835, “Atropisomerism by Design: Discovery of a Selective and Stable Phosphoinositide 3-Kinase (PI3K) β Inhibitor” (J Med Chem, 2018)
Where “and” joins values, the source holds several entries; their conditions need not be identical. Equal values may be shown once. Entries after “also recorded” stand apart in the source; their conditions may differ. Each block holds one compound with its values, some of them ahead of it. Calls of active or inactive are those of the source. The calls are words filed in the database; no cut-off is given here.

Assays:
[1] = biological target: Phosphatidylinositol 4,5-bisphosphate 3-kinase catalytic subunit gamma isoform (Homo sapiens, UniProt P48736); assay: Inhibition of full length human PI3Kgamma using PIP2 as substrate after 30 mins by TR-FRET assay
Chain of Phosphatidylinositol 4,5-bisphosphate 3-kinase catalytic subunit gamma isoform (P48736 whole entry, canonical isoform): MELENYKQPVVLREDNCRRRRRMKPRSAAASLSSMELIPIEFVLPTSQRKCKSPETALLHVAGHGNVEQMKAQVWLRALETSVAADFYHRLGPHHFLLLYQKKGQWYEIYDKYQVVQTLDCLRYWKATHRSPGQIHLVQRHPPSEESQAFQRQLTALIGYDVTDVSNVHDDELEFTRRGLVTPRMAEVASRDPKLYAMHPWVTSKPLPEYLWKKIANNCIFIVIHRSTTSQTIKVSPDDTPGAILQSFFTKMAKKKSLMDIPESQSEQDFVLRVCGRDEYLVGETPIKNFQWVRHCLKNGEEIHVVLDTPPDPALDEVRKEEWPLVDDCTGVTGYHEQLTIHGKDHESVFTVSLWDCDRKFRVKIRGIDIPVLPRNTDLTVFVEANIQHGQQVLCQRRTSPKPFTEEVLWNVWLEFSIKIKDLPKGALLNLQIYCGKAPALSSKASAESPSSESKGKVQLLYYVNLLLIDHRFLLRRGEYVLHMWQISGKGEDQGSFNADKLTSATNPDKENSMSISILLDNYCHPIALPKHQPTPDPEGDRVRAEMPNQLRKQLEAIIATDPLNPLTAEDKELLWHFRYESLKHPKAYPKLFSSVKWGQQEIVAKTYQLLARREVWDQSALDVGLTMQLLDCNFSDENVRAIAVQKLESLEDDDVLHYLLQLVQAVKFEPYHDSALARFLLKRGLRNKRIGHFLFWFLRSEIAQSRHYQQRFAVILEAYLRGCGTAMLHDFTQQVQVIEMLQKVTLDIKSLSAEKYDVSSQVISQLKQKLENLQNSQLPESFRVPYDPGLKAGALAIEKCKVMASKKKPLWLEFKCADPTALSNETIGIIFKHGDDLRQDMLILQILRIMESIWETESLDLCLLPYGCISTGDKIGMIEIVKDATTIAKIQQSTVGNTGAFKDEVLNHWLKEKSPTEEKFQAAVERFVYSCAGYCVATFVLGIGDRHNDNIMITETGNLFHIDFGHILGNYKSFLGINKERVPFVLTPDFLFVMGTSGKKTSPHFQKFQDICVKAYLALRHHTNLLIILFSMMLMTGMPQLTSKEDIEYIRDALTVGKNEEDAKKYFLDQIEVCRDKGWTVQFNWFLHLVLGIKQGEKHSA
Method in brief: (§1)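 In vitro kinase assay run against each Class I PI3K isoform, with ATP at 2×Km steady-state concentration; IC50 values are the average of at least 2 determinations.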

[2] = Intrinsic clearance in human liver microsomes at 1 uM measured in presence of NADPH/UDPGA by UHPLC-HRMS based assay; format: ADME, Microsome
Aldehyde oxidase [3] = biological target: T1, Aldehyde oxidase (Homo sapiens, UniProt Q06278); assay: Drug metabolism in human hepatocytes assessed as AO-mediated 4-(6-(2-amino-3-fluoropyridin-4-yl)-2-methyl-4-(4H-1,2,4-triazol-3-yl)-1H-benzo[d]imidazol-1-yl)-5,8-difluoroquinolin-2(1H)-one metabolite formation at 0.5 uM measured up to 250 mins by UHPLC-HRMS based assay; format: ADME, cell-based
T1 sequence (Q06278 whole entry): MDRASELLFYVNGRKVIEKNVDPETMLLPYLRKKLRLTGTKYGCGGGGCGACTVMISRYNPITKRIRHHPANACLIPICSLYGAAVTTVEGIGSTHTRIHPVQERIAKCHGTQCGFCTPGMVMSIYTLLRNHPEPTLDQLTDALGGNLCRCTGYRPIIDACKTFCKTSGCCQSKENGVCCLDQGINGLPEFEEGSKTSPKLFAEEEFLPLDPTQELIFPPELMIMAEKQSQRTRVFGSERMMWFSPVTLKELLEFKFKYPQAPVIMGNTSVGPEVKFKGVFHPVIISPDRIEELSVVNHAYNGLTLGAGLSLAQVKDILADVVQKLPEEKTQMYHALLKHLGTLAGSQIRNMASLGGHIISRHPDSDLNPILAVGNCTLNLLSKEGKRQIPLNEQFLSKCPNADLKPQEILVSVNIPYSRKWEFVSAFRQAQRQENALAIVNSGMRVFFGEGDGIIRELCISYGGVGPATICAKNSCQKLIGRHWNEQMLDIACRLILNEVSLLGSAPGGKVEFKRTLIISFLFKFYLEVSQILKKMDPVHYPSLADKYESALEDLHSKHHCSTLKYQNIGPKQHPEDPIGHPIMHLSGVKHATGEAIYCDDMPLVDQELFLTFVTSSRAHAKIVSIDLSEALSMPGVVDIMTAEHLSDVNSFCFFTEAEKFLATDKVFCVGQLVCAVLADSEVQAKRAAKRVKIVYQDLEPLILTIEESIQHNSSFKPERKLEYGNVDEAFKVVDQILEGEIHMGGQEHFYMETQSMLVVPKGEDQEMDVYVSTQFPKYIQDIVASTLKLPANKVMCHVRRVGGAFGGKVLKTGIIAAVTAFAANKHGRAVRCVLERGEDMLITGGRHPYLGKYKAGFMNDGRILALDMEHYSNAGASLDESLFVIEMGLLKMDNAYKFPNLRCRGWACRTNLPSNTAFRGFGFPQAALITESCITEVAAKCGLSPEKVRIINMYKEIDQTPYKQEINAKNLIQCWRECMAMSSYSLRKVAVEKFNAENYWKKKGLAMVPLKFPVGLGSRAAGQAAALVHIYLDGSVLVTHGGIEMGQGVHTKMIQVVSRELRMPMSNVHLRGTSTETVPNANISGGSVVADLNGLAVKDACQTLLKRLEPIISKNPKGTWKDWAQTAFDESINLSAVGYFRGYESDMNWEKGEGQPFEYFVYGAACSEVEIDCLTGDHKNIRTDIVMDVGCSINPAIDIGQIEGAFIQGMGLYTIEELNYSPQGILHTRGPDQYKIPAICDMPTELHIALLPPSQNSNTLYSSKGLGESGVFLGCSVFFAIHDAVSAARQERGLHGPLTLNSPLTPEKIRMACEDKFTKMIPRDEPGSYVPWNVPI

Aldehyde oxidase [4] = biological target: T1, Aldehyde oxidase; assay: Drug metabolism in human hepatocytes assessed as AO-mediated triazole oxidation at 0.5 uM measured up to 250 mins by UHPLC-HRMS based assay; format: ADME, cell-based
Aldehyde oxidase [5] = biological target: T1, Aldehyde oxidase; assay: Drug metabolism in human liver cytosol assessed as AO-mediated 4-(6-(2-amino-3-fluoropyridin-4-yl)-2-methyl-4-(4H-1,2,4-triazol-3-yl)-1H-benzo[d]imidazol-1-yl)-5,8-difluoroquinolin-2(1H)-one metabolite formation at 0.5 uM measured after 2 hrs by UHPLC-HRMS based assay; format: ADME, subcellular
[6] = biological target: Voltage-gated inwardly rectifying potassium channel KCNH2 (Homo sapiens, UniProt Q12809); assay: Inhibition of human ERG at 25 uM
Cytochrome P450 = assay: Inhibition of human CYP450 at 25 uM; format: ADME, protein assay
[7] = Fraction unbound in Sprague-Dawley rat plasma; format: ADME, cell-free
[8] = Clearance in Sprague-Dawley rat at 1 mg/kg, iv by ESI-LC/MS/MS analysis; format: ADME, organism-based; conditions: in vivo
[9] = Volume of distribution at steady state in Sprague-Dawley rat at 1 mg/kg, iv by ESI-LC/MS/MS analysis; format: ADME, organism-based; conditions: in vivo, read-out: Vdss
[10] = Terminal half life in Sprague-Dawley rat at 1 mg/kg, iv by ESI-LC/MS/MS analysis; format: ADME, organism-based; conditions: in vivo, read-out: beta t1/2 (converted)
[11] = MRT in Sprague-Dawley rat at 1 mg/kg, iv by ESI-LC/MS/MS analysis; format: ADME, organism-based; conditions: in vivo
[12] = Oral bioavailability in Sprague-Dawley rat at 5 mg/kg by ESI-LC/MS/MS analysis; format: ADME, organism-based; conditions: in vivo
[13] = Fraction unbound in Beagle dog plasma; format: ADME, cell-free, Canis lupus familiaris
[14] = Clearance in Beagle dog at 1 mg/kg, iv by ESI-LC/MS/MS analysis; format: ADME, organism-based, Canis lupus familiaris; conditions: in vivo
[15] = Volume of distribution at steady state in Beagle dog at 1 mg/kg, iv by ESI-LC/MS/MS analysis; format: ADME, organism-based, Canis lupus familiaris; conditions: in vivo, read-out: Vdss
[16] = Terminal half life in Beagle dog at 1 mg/kg, iv by ESI-LC/MS/MS analysis; format: ADME, organism-based, Canis lupus familiaris; conditions: in vivo, read-out: beta t1/2 (converted)
[17] = MRT in Beagle dog at 1 mg/kg, iv by ESI-LC/MS/MS analysis; format: ADME, organism-based, Canis lupus familiaris; conditions: in vivo
[18] = Fraction unbound in cynomolgus monkey plasma; format: ADME, cell-free, Macaca fascicularis
[19] = Clearance in cynomolgus monkey at 1 mg/kg, iv by ESI-LC/MS/MS analysis; format: ADME, organism-based, Macaca fascicularis; conditions: in vivo
[20] = Volume of distribution at steady state in cynomolgus monkey at 1 mg/kg, iv by ESI-LC/MS/MS analysis; format: ADME, organism-based, Macaca fascicularis; conditions: in vivo, read-out: Vdss
[21] = Terminal half life in cynomolgus monkey at 1 mg/kg, iv by ESI-LC/MS/MS analysis; format: ADME, organism-based, Macaca fascicularis; conditions: in vivo, read-out: beta t1/2 (converted)
[22] = MRT in cynomolgus monkey at 1 mg/kg, iv by ESI-LC/MS/MS analysis; format: ADME, organism-based, Macaca fascicularis; conditions: in vivo
[23] = Oral bioavailability in cynomolgus monkey at 5 mg/kg by ESI-LC/MS/MS analysis; format: ADME, organism-based, Macaca fascicularis; conditions: in vivo
[24] = Fraction unbound in rhesus monkey plasma; format: ADME, cell-free, Macaca mulatta
[25] = Clearance in rhesus monkey at 1 mg/kg, iv by ESI-LC/MS/MS analysis; format: ADME, organism-based, Macaca mulatta; conditions: in vivo
[26] = Volume of distribution at steady state in rhesus monkey at 1 mg/kg, iv by ESI-LC/MS/MS analysis; format: ADME, organism-based, Macaca mulatta; conditions: in vivo, read-out: Vdss
[27] = Terminal half life in rhesus monkey at 1 mg/kg, iv by ESI-LC/MS/MS analysis; format: ADME, organism-based, Macaca mulatta; conditions: in vivo, read-out: beta t1/2 (converted)
[28] = MRT in rhesus monkey at 1 mg/kg, iv by ESI-LC/MS/MS analysis; format: ADME, organism-based, Macaca mulatta; conditions: in vivo
[29] = Permeability across apical to basolateral side in human Caco2 cells at 10 uM after 1 to 2 hrs by LC/MS/MS analysis; format: ADME, cell-based; conditions: Caco-2, read-out: permeability
[30] = Efflux ratio of apparent permeability in human Caco2 cells at 10 uM after 1 to 2 hrs by LC/MS/MS analysis; format: ADME, cell-based; conditions: Caco-2
[31] = Conformation stability assessed as rate constant for (P)-4-(1-(5,8-difluoroquinolin-4-yl)-2-methyl-4-(4H-1,2,4-triazol-3-yl)-1H-benzo[d]imidazol-6-yl)-3-fluoropyridin-2-amine formation at 10 mg at 120 degC by chiral SFC analysis; format: physicochemical
[32] = biological target: Phosphatidylinositol 4,5-bisphosphate 3-kinase catalytic subunit beta isoform (Homo sapiens) (UniProt P42338); assay: Inhibition of partial length human PI3Kbeta expressed in mammalian system at 10 uM by active site-directed competition binding based KINOMEscan assay
Method in brief: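 Active-site-directed competition binding assay across more than 400 human kinases, with compound tested at 10 µM.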

[33] = biological target: PI3-kinase p110-alpha/p85-alpha (Homo sapiens, UniProt P42336); assay: Inhibition of full length human p110alpha/p85alpha using PIP2 as substrate after 30 mins by TR-FRET assay; format: protein-complex assay; method in brief: as §1
Chain of PI3-kinase p110-alpha/p85-alpha (P27986 whole entry): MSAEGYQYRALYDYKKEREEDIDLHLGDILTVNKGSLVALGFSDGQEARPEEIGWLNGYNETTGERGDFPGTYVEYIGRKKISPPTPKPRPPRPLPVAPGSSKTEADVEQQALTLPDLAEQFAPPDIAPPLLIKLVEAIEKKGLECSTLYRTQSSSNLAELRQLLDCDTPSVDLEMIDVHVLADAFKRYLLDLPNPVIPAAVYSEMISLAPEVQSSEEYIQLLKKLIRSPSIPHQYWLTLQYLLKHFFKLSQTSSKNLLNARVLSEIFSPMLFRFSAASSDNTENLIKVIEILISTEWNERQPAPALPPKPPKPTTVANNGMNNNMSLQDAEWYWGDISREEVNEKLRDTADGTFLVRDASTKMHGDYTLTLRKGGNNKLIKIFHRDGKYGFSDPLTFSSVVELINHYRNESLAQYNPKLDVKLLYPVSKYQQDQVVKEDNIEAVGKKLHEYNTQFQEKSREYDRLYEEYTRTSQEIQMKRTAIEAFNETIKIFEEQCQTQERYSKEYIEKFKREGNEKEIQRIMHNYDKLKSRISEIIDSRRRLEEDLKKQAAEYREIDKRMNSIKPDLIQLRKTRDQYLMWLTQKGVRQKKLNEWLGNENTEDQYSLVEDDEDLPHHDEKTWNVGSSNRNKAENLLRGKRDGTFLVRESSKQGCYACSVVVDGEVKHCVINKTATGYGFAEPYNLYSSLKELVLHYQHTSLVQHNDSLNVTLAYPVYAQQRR
Chain of PI3-kinase p110-alpha/p85-alpha (P42336 whole entry): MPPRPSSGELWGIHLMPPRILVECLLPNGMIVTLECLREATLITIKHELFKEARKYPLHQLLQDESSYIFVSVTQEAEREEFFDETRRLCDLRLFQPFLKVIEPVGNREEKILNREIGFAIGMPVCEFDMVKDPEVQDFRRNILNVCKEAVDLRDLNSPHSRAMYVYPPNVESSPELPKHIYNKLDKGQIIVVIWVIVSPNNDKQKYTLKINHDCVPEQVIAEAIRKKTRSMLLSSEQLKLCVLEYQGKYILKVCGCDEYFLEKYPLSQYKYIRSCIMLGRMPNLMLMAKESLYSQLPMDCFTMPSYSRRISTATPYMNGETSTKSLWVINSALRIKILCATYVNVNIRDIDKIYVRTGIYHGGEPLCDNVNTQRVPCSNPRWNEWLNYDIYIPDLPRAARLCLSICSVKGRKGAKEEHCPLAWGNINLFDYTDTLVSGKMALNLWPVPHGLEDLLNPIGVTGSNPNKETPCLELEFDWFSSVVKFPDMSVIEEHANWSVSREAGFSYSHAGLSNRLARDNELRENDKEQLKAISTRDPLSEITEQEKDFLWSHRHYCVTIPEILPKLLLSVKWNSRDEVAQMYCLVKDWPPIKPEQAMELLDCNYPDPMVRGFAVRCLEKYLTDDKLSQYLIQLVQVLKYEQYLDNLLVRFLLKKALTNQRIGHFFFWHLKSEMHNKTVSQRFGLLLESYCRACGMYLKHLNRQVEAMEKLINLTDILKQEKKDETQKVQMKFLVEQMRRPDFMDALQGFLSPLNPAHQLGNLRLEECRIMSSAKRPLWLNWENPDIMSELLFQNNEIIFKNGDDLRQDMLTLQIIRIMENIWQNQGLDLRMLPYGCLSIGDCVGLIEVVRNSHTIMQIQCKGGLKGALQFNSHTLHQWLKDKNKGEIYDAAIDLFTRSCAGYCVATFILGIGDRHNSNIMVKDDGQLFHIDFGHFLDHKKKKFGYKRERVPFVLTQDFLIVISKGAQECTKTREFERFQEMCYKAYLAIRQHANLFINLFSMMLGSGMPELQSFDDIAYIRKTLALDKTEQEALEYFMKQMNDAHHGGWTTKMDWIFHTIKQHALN

PI3K p110 beta/p85 alpha = PI3K p110 beta/p85 alpha (Homo sapiens, UniProt P42338); assay: Inhibition of full length human His-tagged p110beta/p85alpha using PIP2 as substrate after 30 mins by TR-FRET assay; format: protein-complex assay; method in brief: as §1
Chain of PI3K p110 beta/p85 alpha (P27986 whole entry): as the sequence (P27986 whole entry) above
Chain of PI3K p110 beta/p85 alpha (P42338 whole entry): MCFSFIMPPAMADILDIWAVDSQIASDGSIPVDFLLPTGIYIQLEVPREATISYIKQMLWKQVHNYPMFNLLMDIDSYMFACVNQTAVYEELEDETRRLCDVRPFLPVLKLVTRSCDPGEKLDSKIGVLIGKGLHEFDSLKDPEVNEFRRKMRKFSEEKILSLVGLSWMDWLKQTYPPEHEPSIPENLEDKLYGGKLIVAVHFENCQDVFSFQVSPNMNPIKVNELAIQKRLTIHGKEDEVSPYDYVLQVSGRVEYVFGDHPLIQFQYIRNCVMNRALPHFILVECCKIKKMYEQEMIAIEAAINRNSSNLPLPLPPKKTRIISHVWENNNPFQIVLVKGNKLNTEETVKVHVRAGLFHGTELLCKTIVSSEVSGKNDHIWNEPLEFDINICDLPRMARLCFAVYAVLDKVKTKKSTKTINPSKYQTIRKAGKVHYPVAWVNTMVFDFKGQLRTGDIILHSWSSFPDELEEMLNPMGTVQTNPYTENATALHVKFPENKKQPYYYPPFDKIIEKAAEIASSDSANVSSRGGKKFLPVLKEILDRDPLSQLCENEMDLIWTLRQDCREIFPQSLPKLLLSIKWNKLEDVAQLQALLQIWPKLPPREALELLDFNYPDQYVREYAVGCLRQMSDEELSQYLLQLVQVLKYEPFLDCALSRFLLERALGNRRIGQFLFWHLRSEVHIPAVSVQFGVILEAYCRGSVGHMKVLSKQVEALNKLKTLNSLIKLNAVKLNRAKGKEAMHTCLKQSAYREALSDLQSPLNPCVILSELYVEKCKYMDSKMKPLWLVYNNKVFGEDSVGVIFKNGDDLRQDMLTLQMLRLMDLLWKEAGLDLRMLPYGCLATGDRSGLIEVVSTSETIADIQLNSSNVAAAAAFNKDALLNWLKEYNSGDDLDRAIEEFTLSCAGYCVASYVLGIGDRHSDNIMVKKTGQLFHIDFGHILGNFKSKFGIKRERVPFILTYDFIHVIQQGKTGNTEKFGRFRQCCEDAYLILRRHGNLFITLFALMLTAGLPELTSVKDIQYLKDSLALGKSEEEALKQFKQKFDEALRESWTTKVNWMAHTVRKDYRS

[34] = biological target: PI3-kinase p110-delta/p85-alpha (Homo sapiens, UniProt O00329); assay: Inhibition of full length human p110delta/p85alpha using PIP2 as substrate after 30 mins by TR-FRET assay; format: protein-complex assay; method in brief: as §1
Chain of PI3-kinase p110-delta/p85-alpha (P27986 whole entry): as the sequence (P27986 whole entry) above
Chain of PI3-kinase p110-delta/p85-alpha (O00329 whole entry): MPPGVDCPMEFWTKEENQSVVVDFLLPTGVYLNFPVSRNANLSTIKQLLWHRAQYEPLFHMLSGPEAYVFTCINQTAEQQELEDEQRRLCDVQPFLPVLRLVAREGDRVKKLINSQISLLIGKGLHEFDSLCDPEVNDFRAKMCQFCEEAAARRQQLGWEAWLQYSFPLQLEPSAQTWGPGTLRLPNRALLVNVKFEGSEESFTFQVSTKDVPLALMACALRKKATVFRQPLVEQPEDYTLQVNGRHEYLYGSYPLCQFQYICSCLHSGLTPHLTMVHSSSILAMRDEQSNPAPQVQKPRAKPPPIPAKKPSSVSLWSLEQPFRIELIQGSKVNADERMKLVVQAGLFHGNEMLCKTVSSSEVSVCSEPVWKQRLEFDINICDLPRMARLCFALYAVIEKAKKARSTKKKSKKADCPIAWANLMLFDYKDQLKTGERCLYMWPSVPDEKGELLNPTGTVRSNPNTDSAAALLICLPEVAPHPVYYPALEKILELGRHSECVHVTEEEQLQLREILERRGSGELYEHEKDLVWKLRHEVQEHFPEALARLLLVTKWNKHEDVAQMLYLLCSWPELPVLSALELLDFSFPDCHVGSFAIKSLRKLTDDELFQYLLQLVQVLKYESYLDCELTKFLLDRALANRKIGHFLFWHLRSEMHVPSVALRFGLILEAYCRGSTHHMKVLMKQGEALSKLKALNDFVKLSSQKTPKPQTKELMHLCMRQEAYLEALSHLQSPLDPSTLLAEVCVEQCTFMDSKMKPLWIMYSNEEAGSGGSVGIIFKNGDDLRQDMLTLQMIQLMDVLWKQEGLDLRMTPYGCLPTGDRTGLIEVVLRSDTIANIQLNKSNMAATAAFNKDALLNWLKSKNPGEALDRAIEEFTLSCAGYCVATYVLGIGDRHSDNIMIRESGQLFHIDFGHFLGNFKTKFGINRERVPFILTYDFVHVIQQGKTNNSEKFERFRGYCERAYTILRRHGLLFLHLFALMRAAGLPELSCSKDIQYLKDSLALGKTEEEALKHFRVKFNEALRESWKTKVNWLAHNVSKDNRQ

IC50 [1]: > 10000 nM and 4270 nM and 4160 nM | CLint scaled at 1 µM ([2]; liver microsomes, read-out: CLH (converted)): 2.5 mL/min/kg | CLH ([2]; microsomes, 1 µM): < 2 mL/min/kg | Drug metabolism (Aldehyde oxidase [3]): Metabolite_Detected | Drug metabolism (Aldehyde oxidase [4]): Metabolite_Detected | Stability (Aldehyde oxidase [4]): Stable | inhibition (INH) (Cytochrome P450): Not Active | fraction unbound [7]: 0.19 | clearance [8]: 11.3 mL/min/kg | Vd [9]: 2.68 L/kg | half-life [10]: 9.55 h | MRT [11]: 3.87 h | bioavailability [12]: 60.4% | fraction unbound [13]: 0.078 | clearance [14]: 3.67 mL/min/kg | Vd [15]: 0.89 L/kg | half-life [16]: 3.61 h | MRT [17]: 4.04 h | fraction unbound [18]: 0.062 | clearance [19]: 1.83 mL/min/kg | Vd [20]: 0.45 L/kg | half-life [21]: 5.17 h | MRT [22]: 4.3 h | bioavailability [23]: 64.2% | fraction unbound [24]: 0.072 | clearance [25]: 1.67 mL/min/kg | Vd [26]: 0.63 L/kg | half-life [27]: 6.04 h | MRT [28]: 6.2 h | Papp A→B at 10 µM [29]: 17 ×10⁻⁶ cm/s | efflux ratio at 10 µM [30]: < 1.5 | K [31]: 2.64 ×10⁻⁷ /s | inhibition [32]: Active
Structure (SMILES): Cc1nc2c(-c3nnc[nH]3)cc(-c3ccnc(N)c3F)cc2n1-c1ccnc2c(F)ccc(F)c12
Drug metabolism (Aldehyde oxidase [5]): Metabolite_Notdetected; also recorded: Metabolite_Detected | inhibition (INH) [6]: Not Active

IC50 [33]: 233 nM | IC50 (PI3K p110 beta/p85 alpha): 11 nM | IC50 [34]: 67 nM | IC50 [1]: 440 nM
Structure (SMILES): Nc1nccc(-c2cc(-c3nnc[nH]3)c3ncn(-c4ccnc5c(F)ccc(F)c45)c3c2)c1F
